Source: PubChem (Broad Institute)
E-selectin induc: induces E-selectin expression in human endothelial cells | P16581 | HUVEC E-selectin immunofluorescence imaging; normalized: neutral wells 0, TNF-alpha wells 100 | activation, % at 7.58 µM | 260,000 tested, 0.37% active;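 active means mean E-selectin-positive cell signal at least 10% of the positive control, reached in at least 60% of replicates, without over 20% cell loss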
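Material: HUVEC primary endothelial cells; Amount: 3,000 cells per well; Dosing: single concentration; Medium: EGM-2 growth medium on 0.1% gelatin-coated wells; Read-out basis: percent E-selectin-positive cells; Signal: immunofluorescence imaging; Control set: TNF-alpha, DMSO.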
DENV2 CPE: DENV2-induced cell death inhibition; DENV2-infected cells, cytopathic effect rescue, plate reader; CPE inhibition, % at 9.99 µM; 350,000 tested, 1.7% active; in the data active means CPE inhibition above about 20%, passing the limit was not always enough; tested in BHK-21 cells
ERAP1 HTS inh: blocks human ERAP1 aminopeptidase activity | AID 652197 | recombinant ERAP1, Leu-AMC fluorescence, 60 min | inhibition, % at 10.7 µM | 340,000 tested, 0.15% active;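 active means mean replicate inhibition of at least 30%, or all replicates individually reaching that 30% level; inactive means mean below 30% and not every replicate reaching it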
Target sequence (Q9NZ08 whole entry, looked up): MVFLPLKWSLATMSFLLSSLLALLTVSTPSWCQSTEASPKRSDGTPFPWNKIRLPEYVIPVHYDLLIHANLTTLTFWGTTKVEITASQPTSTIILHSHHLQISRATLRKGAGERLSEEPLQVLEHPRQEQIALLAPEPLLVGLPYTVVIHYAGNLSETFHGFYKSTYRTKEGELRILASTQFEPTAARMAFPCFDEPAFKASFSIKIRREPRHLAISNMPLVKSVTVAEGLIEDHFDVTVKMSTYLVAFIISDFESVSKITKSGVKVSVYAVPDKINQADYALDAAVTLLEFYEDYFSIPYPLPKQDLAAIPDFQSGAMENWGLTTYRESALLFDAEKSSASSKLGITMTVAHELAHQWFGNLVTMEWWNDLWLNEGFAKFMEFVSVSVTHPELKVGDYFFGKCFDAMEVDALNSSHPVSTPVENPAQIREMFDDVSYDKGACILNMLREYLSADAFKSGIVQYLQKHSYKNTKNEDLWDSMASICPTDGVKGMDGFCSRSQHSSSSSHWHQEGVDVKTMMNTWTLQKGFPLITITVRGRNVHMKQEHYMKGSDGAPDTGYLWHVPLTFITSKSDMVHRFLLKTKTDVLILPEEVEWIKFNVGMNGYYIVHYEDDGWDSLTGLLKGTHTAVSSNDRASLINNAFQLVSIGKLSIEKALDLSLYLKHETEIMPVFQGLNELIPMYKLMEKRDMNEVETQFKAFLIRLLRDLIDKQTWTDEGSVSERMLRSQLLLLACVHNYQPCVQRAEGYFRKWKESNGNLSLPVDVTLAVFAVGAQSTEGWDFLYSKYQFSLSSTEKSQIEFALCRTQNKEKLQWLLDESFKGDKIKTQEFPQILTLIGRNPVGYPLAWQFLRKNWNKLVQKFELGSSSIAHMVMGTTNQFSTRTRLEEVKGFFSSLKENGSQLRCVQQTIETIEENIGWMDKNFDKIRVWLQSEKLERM
SIRT5 block: inhibitors of human sirtuin-5 desuccinylase | Q9NXA8 | Purified SirT5, succinyl-peptide AMC, trypsin-coupled fluorescence | inhibition, % at 15 µM | 330,000 tested, 1.1% active; in the data active means inhibition above about 15%
PglD DTNB: inhibitors of Campylobacter jejuni PglD acetyltransferase. purified PglD enzyme, DTNB colorimetric CoA detection. inhibition, % at 12.5 µM. 360,000 tested, 0.098% active. AID 602405; in the data active means inhibition above about 16%, passing the limit was not always enough
A number is an active result. Most compounds without a hit are left out; they make up all but 2.5% or so of the library.

How did CCCN1[C@@H]2c3ccc(-c4cccnc4)c(=O)n3C[C@H]1[C@H](CO)[C@H]2C(=O)NCCc1cn(C)cn1 do in these assays?
E-selectin induc: inactive; DENV2 CPE: inactive; ERAP1 HTS inh: 55; SIRT5 block: inactive; PglD DTNB: inactive

What do the screens show for `N#CCC(=O)N1CCN(C(c2ccccc2)c2ccccc2)CC1`?
DENV2 CPE: inactive; SIRT5 block: inactive; PglD DTNB: inactive

How did C[C@H](CO)N1C[C@H](C)[C@H](CN(C)S(=O)(=O)c2cccc(F)c2)OCc2ccccc2-c2ccccc2C1=O do in these assays?
E-selectin induc: inactive

How did C[C@@H]1CCCCO[C@@H](CN(C)C(=O)Nc2ccc(C(F)(F)F)cc2)[C@@H](C)CN([C@H](C)CO)C(=O)c2cc(NS(=O)(=O)c3ccc(F)cc3)ccc2O1 do in these assays?
DENV2 CPE: inactive; ERAP1 HTS inh: inactive; SIRT5 block: inactive

How did O=C(c1cccc(-c2ccc(O)cc2)c1)N1CCOCC1 do in these assays?
PglD DTNB: inactive

How did CCN(CC)CCCNC(=O)c1cc(-c2ccc(Cl)cc2)on1 do in these assays?
PglD DTNB: inactive

Results for CCOC(=O)c1cn(CC)c2cc3c(cc2c1=O)OCO3 ?
E-selectin induc: inactive; DENV2 CPE: 25; ERAP1 HTS inh: inactive; SIRT5 block: inactive; PglD DTNB: inactive

How did CCCCCCN(C(=O)CCCCCN1C(=O)NC(c2ccc(-c3ccccc3)cc2)C(C(=O)OCc2ccccc2)=C1C)C(C(=O)NCCCC)c1ccccn1 (stereo unspecified) do in these assays?
E-selectin induc: inactive; DENV2 CPE: 23; ERAP1 HTS inh: inactive

How did C[C@@H]1CN([C@H](C)CO)C(=O)c2cccc(NC(=O)C3CC3)c2O[C@H]1CN(C)CC1CCCCC1 do in these assays?
E-selectin induc: inactive; DENV2 CPE: 75; ERAP1 HTS inh: inactive; SIRT5 block: inactive; PglD DTNB: inactive

What do the screens show for `CCOc1ccc(Cl)cc1CNCCCSc1nc(C)cc(C)n1`?
DENV2 CPE: inactive; ERAP1 HTS inh: inactive; SIRT5 block: 19.6; PglD DTNB: inactive

What do the screens show for `CC(=O)SCC[N+](C)(C)C`?
E-selectin induc: inactive; DENV2 CPE: inactive; ERAP1 HTS inh: inactive; SIRT5 block: inactive; PglD DTNB: inactive

What do the screens show for `CCOc1ccc(NC(=O)Cc2ccc(S(=O)(=O)N3CCOCC3)s2)cc1OCC`?
E-selectin induc: inactive; DENV2 CPE: 65; ERAP1 HTS inh: inactive; SIRT5 block: inactive; PglD DTNB: inactive

What do the screens show for `COc1ccc(S(=O)(=O)Nc2ccc3c(c2)C(=O)N([C@H](C)CO)C[C@@H](C)[C@H](CN(C)Cc2ccc(C(F)(F)F)cc2)OCCCC[C@H](C)O3)cc1`?
E-selectin induc: inactive; ERAP1 HTS inh: inactive; SIRT5 block: 15.4; PglD DTNB: inactive

How did CCCCCN(C(=O)CCC(=O)OCC(=O)c1ccc(CCC)cc1)c1c(N)n(CCCC)c(=O)[nH]c1=O do in these assays?
E-selectin induc: inactive; DENV2 CPE: inactive; ERAP1 HTS inh: inactive; SIRT5 block: 29.6; PglD DTNB: inactive

Results for CCCNC(=O)N1[C@@H](CO)[C@H](c2ccccc2)C12CN(C(=O)CC1CC1)C2 ?
E-selectin induc: inactive; DENV2 CPE: inactive; ERAP1 HTS inh: inactive; SIRT5 block: 37.6

What do the screens show for `COc1ccc([C@H]2C[C@H](n3cc(COC(=O)c4ccccc4)nn3)[C@@H](O)CN2C(=O)C2CCCCC2)cc1`?
E-selectin induc: inactive; DENV2 CPE: inactive; ERAP1 HTS inh: inactive; SIRT5 block: inactive; PglD DTNB: inactive

How did Cc1cccc(S(=O)(=O)N[C@@H]2CC[C@@H](CCNC(=O)Nc3cc(F)ccc3F)O[C@@H]2CO)c1 do in these assays?
E-selectin induc: inactive; DENV2 CPE: 39; ERAP1 HTS inh: inactive; SIRT5 block: inactive; PglD DTNB: inactive

Results for C[C@H](CO)N1C[C@H](C)[C@H](CN(C)Cc2ccc(Cl)c(Cl)c2)Oc2c(NC(=O)c3ccc(-c4nccs4)cc3)cccc2C1=O ?
E-selectin induc: inactive; DENV2 CPE: inactive; ERAP1 HTS inh: inactive; SIRT5 block: inactive; PglD DTNB: inactive

Results for Cc1ccc(OCCCCCCN2CCNCC2)cc1 ?
DENV2 CPE: inactive; ERAP1 HTS inh: inactive; SIRT5 block: inactive; PglD DTNB: inactive

Results for C[C@H](CO)N1C[C@H](C)[C@@H](CN(C)C(=O)C2CCC2)Oc2ncc(-c3ccccc3F)cc2C1=O ?
E-selectin induc: inactive; DENV2 CPE: inactive; ERAP1 HTS inh: inactive; PglD DTNB: inactive

What do the screens show for `CC(C)CC#Cc1ccc2c(c1)O[C@H](CN(C)C(=O)c1cccc(F)c1)[C@@H](C)CN([C@@H](C)CO)S2(=O)=O`?
E-selectin induc: inactive; DENV2 CPE: 24.3; ERAP1 HTS inh: inactive; SIRT5 block: 17.7; PglD DTNB: inactive

What do the screens show for `C=CC[C@@H](CC(=O)N[C@H](CO)Cc1ccccc1)C(=O)N[C@@H](COC(=O)[C@H](CC=C)CC(=O)OC(C)(C)C)Cc1ccccc1`?
E-selectin induc: inactive; DENV2 CPE: 79; ERAP1 HTS inh: inactive; PglD DTNB: inactive

How did Cc1ccsc1C(=O)OCC(=O)N(C)c1c(N)n(Cc2ccccc2)c(=O)[nH]c1=O do in these assays?
E-selectin induc: inactive; DENV2 CPE: inactive; ERAP1 HTS inh: inactive; SIRT5 block: inactive; PglD DTNB: inactive

How did O=C(c1cccc(-c2cccc3nccn23)c1)N1CCOCC1 do in these assays?
E-selectin induc: inactive; DENV2 CPE: 33; ERAP1 HTS inh: inactive; PglD DTNB: inactive

Results for CC1CCCCC1NC(=O)CN(C)S(=O)(=O)c1ccc2c(c1)c(=O)n(C)c(=O)n2C (stereo unspecified) ?
DENV2 CPE: inactive; ERAP1 HTS inh: inactive; SIRT5 block: inactive; PglD DTNB: inactive

How did COc1ccccc1-c1ccc2c(c1)O[C@@H](CN(C)Cc1ccc3c(c1)OCO3)[C@H](C)CN([C@@H](C)CO)S2(=O)=O do in these assays?
DENV2 CPE: inactive; ERAP1 HTS inh: inactive; SIRT5 block: 23.3; PglD DTNB: inactive
